TRPC4 block: inhibitors of mouse TRPC4 channel, primary screen, Fluo4 calcium, HEK293 TRPC4beta/mu-opioid cells. Short transient receptor potential channel 4 (Mus musculus), Q9QUQ5. DAMGO-evoked Fluo4 calcium flux; active compounds read low. B-score at 10 µM. 300,000 tested, 0.39% active;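 active = B-score over 3 SD under the library average, no early fluorescence shift, positive overall ratio signal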
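System: stable TRPC4beta/mu-opioid receptor HEK293 cells; Dosing: single-point compound dosing; Measured by: Fluo4 Ca2+ flux fluorescence; Read-out basis: per-well B score of integrated baseline-normalized Fluo4 ratio.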
TRPC6 activator: mouse TRPC6 channel activators, primary screen, cell-based, HEK293, membrane potential dye; Short transient receptor potential channel 6 (Mus musculus), Q61143; HEK293-TRPC6 membrane potential dye fluorescence; active compounds read high; B-score at 10 µM; 310,000 tested, 0.13% active;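 active = B-score of the integrated fluorescence ratio above library mean plus 3 SD, and starting fluorescence ratio within library mean plus 5 SD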;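 note: higher score means more depolarization so channel activation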
Target sequence (Q61143 whole entry, looked up): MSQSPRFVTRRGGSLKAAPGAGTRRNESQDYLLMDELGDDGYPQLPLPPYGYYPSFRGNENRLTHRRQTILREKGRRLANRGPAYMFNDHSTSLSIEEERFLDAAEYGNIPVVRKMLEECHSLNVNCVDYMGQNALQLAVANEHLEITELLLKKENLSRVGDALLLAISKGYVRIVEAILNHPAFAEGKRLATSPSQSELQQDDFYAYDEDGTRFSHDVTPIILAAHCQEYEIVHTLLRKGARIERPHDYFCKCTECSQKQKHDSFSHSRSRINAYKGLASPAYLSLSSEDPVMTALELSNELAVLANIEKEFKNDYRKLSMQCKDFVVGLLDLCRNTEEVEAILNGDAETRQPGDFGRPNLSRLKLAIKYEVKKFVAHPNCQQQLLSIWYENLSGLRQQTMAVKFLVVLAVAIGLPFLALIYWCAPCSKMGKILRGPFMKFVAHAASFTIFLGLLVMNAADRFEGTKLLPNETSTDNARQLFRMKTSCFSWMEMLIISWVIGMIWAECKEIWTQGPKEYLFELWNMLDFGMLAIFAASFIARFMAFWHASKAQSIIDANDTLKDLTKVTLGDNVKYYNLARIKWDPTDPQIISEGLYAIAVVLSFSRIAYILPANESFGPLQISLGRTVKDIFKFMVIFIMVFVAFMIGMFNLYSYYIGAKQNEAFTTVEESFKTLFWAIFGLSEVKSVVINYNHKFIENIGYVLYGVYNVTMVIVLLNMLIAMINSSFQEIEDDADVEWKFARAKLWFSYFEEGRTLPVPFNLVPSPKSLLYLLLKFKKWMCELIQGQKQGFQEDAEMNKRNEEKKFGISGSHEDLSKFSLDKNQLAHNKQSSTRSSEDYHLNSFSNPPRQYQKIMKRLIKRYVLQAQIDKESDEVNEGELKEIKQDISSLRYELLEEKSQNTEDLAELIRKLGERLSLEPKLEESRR
TRPC4 PAM: positive allosteric modulators of TRPC4, primary screen, cell-based, mouse TRPC4beta, HEK293 mu-opioid, Fluo-4 calcium; 310,000 tested, 0.42% active; DAMGO EC20, Fluo-4 Ca2+ flux; active compounds read high; B-score at 10 µM; AID 2227, 2009; Short transient receptor potential channel 4 (Mus musculus), Q9QUQ5;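 active = B-score of calcium response area above 5 SD of library B-scores, with initial fluorescence ratio within 5 SD of library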;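 note: B-score of integrated fluorescence ratio over time as area under calcium response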
TRPC6 inh: mouse TRPC6 channel inhibitors, primary screen, cell-based, HEK293, membrane potential dye. ACh-evoked depolarization; active compounds read low. B-score at 10 µM. 310,000 tested, 1.1% active;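 active = B-score under library mean minus 3 SD, initial fluorescence not abnormally high, positive integrated signal ratio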;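 note: B-score derived from integrated fluorescence ratio over the kinetic read; more negative B-score means stronger inhibition of depolarization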
TRPC4 agonist: activators of mouse TRPC4 channel, primary screen, Fluo4 calcium, HEK293 TRPC4beta/mu-opioid cells; 310,000 tested, 0.49% active; Short transient receptor potential channel 4 (Mus musculus), Q9QUQ5; B-score at 10 µM; Fluo4 calcium fluorescence; active compounds read high;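 active = B-score above 5 SD of library B-scores, and initial fluorescence ratio not above library mean plus 5 SD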;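 note: positive B-score marks a calcium rise read as TRPC4 activation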
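Test system: HEK293 cells stably co-expressing mouse TRPC4beta and mu-opioid receptor | Schedule: Fluo4 dye loading 45 min at room temperature, 110 s recording | Measured by: Kinetic Fluo4 calcium fluorescence, 5 s baseline at 1 Hz | Evaluation: B score of integrated ratio | Controls: Buffer (low) and maximal DAMGO (high)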
TRPC4 sel inh 2: second selectivity test of TRPC6 inhibitors: effect on mouse TRPC4; shares compounds with TRPC6 inh; HEK293 TRPC4/MOR, membrane potential dye fluorescence; channel activated by saturating DAMGO dose; inhibition, % at 10 µM; 920 tested, 42% active;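 active = compounds whose fluorescence signal differed from control wells by over 3 SD, either direction, in both duplicate plates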
TRPC4 spec: mouse TRPC4 modulation by TRPC6 hits, confirmation, selectivity assay for TRPC6 inhibitor project, cell-based, HEK293 TRPC4/mu-opioid, membrane potential dye; shares compounds with TRPC6 inh; membrane potential fluorescence; activity change, negative = inhibition, % at 10 µM; 920 tested, 61% active;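 active = rise or fall in signal beyond 3 SD of buffer-only wells in both replicate plates, either sign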;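 note: integrated kinetic ratio of fluorescence range over baseline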
HEK293 MPD ctr 2-1: nonspecific membrane potential effects, parental HEK293, confirmation, counter-screen for TRPC6 inhibitor project, cell-based, second counter screen. shares compounds with TRPC6 inh. parental HEK293 membrane potential dye fluorescence; maximal acetylcholine challenge after compound addition. signal change vs control, % at 10 µM. 920 tested, 31% active. AID 2779, 2010;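 active = membrane potential signal moving either way by over 3 SD of the maximum-effect control, in both duplicate plates, meaning non-specific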
HEK293 MPD ctr-1: membrane potential modulation in parental HEK293, confirmation, counter-screen for TRPC6 inhibitor project, cell-based. shares compounds with TRPC6 inh. parental HEK293 membrane potential dye fluorescence. membrane potential signal change, % at 10 µM. 920 tested, 60% active. AID 2780, 2010;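 active = membrane potential signal shifting up or down by more than 3 SD of buffer-only wells, on both duplicate plates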
HEK293 MPD ctr-2: parental HEK293 membrane potential modulation, confirmation, counter-screen for TRPC6 modulator project, cell-based; 2,400 tested, 51% active; membrane potential dye fluorescence; AID 488924, 2010; shares compounds with TRPC6 inh; membrane potential signal change, % at 10 µM;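 active = membrane potential signal moves up or down beyond 5 SD from buffer-only wells, on both duplicate plates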
HEK293 MPD ctr 2-2: parental HEK293 nonspecific activity of TRPC6 modulators, second screen | shares compounds with TRPC6 inh | inhibition, % at 10 µM | membrane potential dye fluorescence; after compound, maximal acetylcholine stimulation | 2,400 tested, 14% active;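 active = membrane potential signal drops by more than 5 SD from the mean control signal, in both duplicate plates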;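 note: plate controls were acetylcholine ECmax control wells for no effect and buffer only wells for full effect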
TRPC4 ctr mod: TRPC4 modulation by TRPC6 hit compounds, confirmation, selectivity assay for TRPC6 modulator project, cell-based, HEK293 TRPC4/mu-opioid, membrane potential dye, mouse; shares compounds with TRPC6 inh; 2,400 tested, 69% active; membrane potential fluorescence; percent change from control (negative = decrease, positive = increase), % at 10 µM;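 active = membrane potential signal moved up or down beyond 5 SD of buffer control wells, in both duplicate plates, actives on both sides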;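 note: plate controls were assay buffer wells for no effect and DAMGO maximal-effect wells for full effect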
TRPC4/MOR inh 2: second check of whether TRPC6 modulators also affect mouse TRPC4 | shares compounds with TRPC6 inh | HEK293 TRPC4/mu-opioid, membrane potential dye fluorescence; stimulated with maximal-effect DAMGO | inhibition, % at 10 µM | 2,400 tested, 55% active | AID 488928;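 active = drop in membrane potential signal beyond 5 SD of the control wells in both duplicate plates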;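 note: TRPC4 counter screen for TRPC6 hits run under conditions tuned for TRPC6 not TRPC4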
TRPC6 inh conf: mouse TRPC6 channel inhibitors, confirmation, HEK293 cells, membrane potential dye, duplicate; shares compounds with TRPC6 inh; ACh-evoked depolarization; inhibition, % at 10 µM; 3,300 tested, 43% active;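 active = fluorescence ratio falls more than 5 SD below the full-stimulation control mean, in both duplicate runs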;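 note: integrated fluorescence ratio of peak minus minimum over baseline after agonist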
TRPC6 act conf: mouse TRPC6 channel activators, confirmation, HEK293 cells, membrane potential dye, duplicate. 2,800 tested, 11% active. activation, % at 10 µM. shares compounds with TRPC6 inh. HEK293-TRPC6 membrane potential dye fluorescence, FDSS;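 active = ratio signal rise beyond 5 SD above unstimulated control wells' mean, seen in both duplicate runs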;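 note: plate controls were buffer EC0 wells for no effect and acetylcholine ECmax response for full effect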
* marks the source's active call; other numbers are inactive results; i = inactive; x = no result shown; + = active, no number. Only some compounds are listed: those with a hit (about 2.3% of all), similar ones and a draw of the others.

SMILES	TRPC4 block	TRPC6 activator	TRPC4 PAM	TRPC6 inh	TRPC4 agonist	HEK293 MPD ctr-2	HEK293 MPD ctr 2-2	TRPC4 ctr mod	TRPC4/MOR inh 2	TRPC6 inh conf	TRPC6 act conf	others
CCOc1ccc2c(c1)-c1c(ssc1=S)C(C)(C)N2	i	i	i	-5.34*	i	i	i	-21.5%*	63.5%*	i	i
Cc1ccc(-n2nc3cc(C)c(N)cc3n2)cc1	i	i	i	i	i	x	x	x	x	x	x
CC1(C(=O)OCC(=O)NCCNC(=O)COC(=O)C2(C)CC2(Cl)Cl)CC1(Cl)Cl (stereo not given)	i	i	i	i	i	x	x	x	x	x	x
COc1ccc(OCc2nnc(SCC(=O)Nc3ccccc3Cl)o2)cc1	i	i	i	i	i	x	x	x	x	x	x
O=C(NCC1CCCO1)[C@@H]1CSC2c3ccccc3C(=O)N21 (stereo not given in full)	i	i	i	-5.39*	i	i	i	i	i	i	i
CCOC(=O)CNC(=S)N(Cc1ccco1)Cc1ccccc1Cl	i	i	i	-5.78*	i	i	i	11.5%*	i	i	i
CN1CCN(c2ncnc3sc(-c4ccccc4)cc23)CC1	i	i	i	-6.23*	i	i	i	i	38.5%*	i	i
Cc1ccc(C(=O)CSc2ccc(-c3cccnc3)nn2)cc1	i	i	i	i	i	x	x	x	x	x	x
O=C(CNc1ccc(Oc2ccccc2)cc1)N1CCOCC1	i	i	i	-5.72*	i	i	i	i	i	i	i
CC(C)(C)SCCNC(=O)COc1ccc(Cl)cc1	i	i	i	-5.31*	i	i	i	i	i	i	x
COc1cccc(CNc2cnc3ccccc3c2)c1O	i	i	i	i	i	x	x	x	x	x	x
COc1cccc(-c2nc(CS(=O)(=O)CC(=O)Nc3ccc(C(C)=O)cc3)c(C)o2)c1	i	i	i	i	i	x	x	x	x	x	x
O=C(CCNc1n[nH]c(=O)[nH]c1=O)N/N=C/c1ccc(C(F)(F)F)cc1	i	i	i	i	i	x	x	x	x	x	x
CCOc1ccc2nc(NC(=O)CSc3nc(-c4ccccc4)c(C#N)c(=O)[nH]3)sc2c1	i	11.6*	i	i	i	i	i	19.5%*	i	i	36.5%*
CNC(=O)[C@@]1(C)C=C[C@@H](Cc2ccccc2)N1C(=O)OC	i	i	i	i	i	x	x	x	x	x	x
COc1ccc(N(C(=O)Cn2nnc(-c3ccc(F)cc3)n2)C(C)C(=O)NC2CCCC2)cc1OC (stereo not given)	i	i	i	i	i	x	x	x	x	x	x
CCN(CC)c1ccc(C=C2C(=O)OC3(CCCC3)OC2=O)cc1	i	54.1*	i	i	i	763.0%*	i	116.0%*	i	i	295.0%*
CC1=CC2=NC(=O)/C(=C/c3coc4ccc(Cl)cc4c3=O)C(=N)N2O1	i	52*	i	i	i	+	+	287.0%*	101.0%*	x	457.0%*
O=C(O)CCCCCN1C(=O)C(O)=C(C(=O)/C=C/c2ccccc2)C1c1cccc([N+](=O)[O-])c1 (stereo not given)	i	16.8*	i	i	i	i	i	9.5%*	i	i	39.0%*
COc1cccc(OC)c1C(=O)NCCc1ccccc1	i	i	i	i	i	x	x	x	x	x	x
CN(C)C=Nc1c(Br)cc(Br)c2nonc12	i	25.4*	i	i	i	983.5%*	i	135.5%*	i	i	190.0%*
COc1ccc(N=c2cc(-c3ccc(OC)cc3)oc3ccccc23)cc1	i	i	i	-5.54*	i	-109.0%*	i	-25.5%*	52.0%*	38.0%*	i

Source: PubChem BioAssay
